Data as given in ChEMBL document CHEMBL5724801, “EUbOPEN Chemogenomics Library - Multiplex” (2024).
Values joined by “and” are separate entries in the source; they are usually repeats but may differ in a detail not shown here. Equal entries are not always repeated.

Test system: Fibroblast
Assay: Multiplex assay against human fibroblast
Type: toxicity, cell-based
Summary of the method: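 Per cents of healthy-nucleus cells form the tubulin, mitochondrial-mass and membrane-permeability phenotype values. Live cells were stained at seeding with Hoechst33342, BioTracker Green Microtubule Cytoskeleton Dye, MitoTracker Red and Annexin V Alexa Fluor 680. After compound addition they were imaged on a CQ1 microscope at 37°C and 5% CO2, and CellPathfinder machine-learning gating split them into Hoechst high-intensity objects or normal cells, normal cells into healthy, pyknosed or fragmented nuclei, and pyknosed cells into mitotic or apoptotic.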

[1] = 12 h, 1 µM, compound concentration 1 uM
[2] = 12 h, 10 µM, compound concentration 10 uM
[3] = 24 h, 1 µM, compound concentration 1 uM
[4] = 24 h, 10 µM, compound concentration 10 uM
[5] = 48 h, 1 µM, compound concentration 1 uM
[6] = 48 h, 10 µM, compound concentration 10 uM

COC[C@@H](CC(C)C)NC1=N/C(=C\c2ccc3ncsc3c2)C(=O)N1C
Population Apoptotic (%) [1]: 28.21% and 31.58%
Population Fragmented Nuclei (%) [1]: 27.8% and 24.34%
Population Healthy Nuclei (%) [1]: 58.12% and 69.41%
Population Hoechst High Intensity Objects (%) [1]: 0%
Population Membrane Permeable-Phenotype (%) [1]: 3.73% and 4.27%
Population Mitochondria Different-Phenotype (%) [1]: 9.94% and 6.64%
Population Mitotic Cells (%) [1]: 71.79% and 68.42%
Population Normal (%) [1]: 100%
Population Pyknosed Nuclei (%) [1]: 14.08% and 6.25%
Population Tubulin-Different-Phenotype (%) [1]: 13.66% and 33.18%
Total Cell Count [1]: 277 and 304
Population Fragmented Nuclei (%) [2]: 75.02% and 85.21%
Population Healthy Nuclei (%) [2]: 17.78% and 11.87%
Population Hoechst High Intensity Objects (%) [2]: 13.82% and 16.56%
Population Membrane Permeable-Phenotype (%) [2]: 4.92% and 5.22%
Population Mitochondria Different-Phenotype (%) [2]: 5.46% and 4.48%
Population Mitotic Cells (%) [2]: 87.84% and 51.52%
Population Normal (%) [2]: 86.18% and 83.44%
Population Pyknosed Nuclei (%) [2]: 7.19% and 2.92%
Population Tubulin-Different-Phenotype (%) [2]: 16.94% and 38.81%
Total Cell Count [2]: 1194 and 1353
Population Apoptotic (%) [3]: 32.26% and 29.41%
Population Fragmented Nuclei (%) [3]: 28.52% and 23.81%
Population Healthy Nuclei (%) [3]: 60.56% and 70.41%
Population Hoechst High Intensity Objects (%) [3]: 0%
Population Membrane Permeable-Phenotype (%) [3]: 1.16% and 4.83%
Population Mitochondria Different-Phenotype (%) [3]: 10.47% and 6.28%
Population Mitotic Cells (%) [3]: 67.74% and 70.59%
Population Normal (%) [3]: 100%
Population Pyknosed Nuclei (%) [3]: 10.92% and 5.78%
Population Tubulin-Different-Phenotype (%) [3]: 18.02% and 35.27%
Total Cell Count [3]: 284 and 294
Population Apoptotic (%) [4]: 15.79% and 43.33%
Population Fragmented Nuclei (%) [4]: 73.6% and 85.59%
Population Healthy Nuclei (%) [4]: 21.08% and 11.79%
Population Hoechst High Intensity Objects (%) [4]: 7.03% and 15.44%
Population Membrane Permeable-Phenotype (%) [4]: 6.19% and 3.7%
Population Mitotic Cells (%) [4]: 84.21% and 56.67%
Population Normal (%) [4]: 92.97% and 84.56%
Population Pyknosed Nuclei (%) [4]: 5.32% and 2.62%
Population Tubulin-Different-Phenotype (%) [4]: 36.73% and 51.85%
Total Cell Count [4]: 1153 and 1354
Population Apoptotic (%) [5]: 32.14% and 52.94%
Population Fragmented Nuclei (%) [5]: 34.66% and 16.78%
Population Healthy Nuclei (%) [5]: 57.39% and 77.27%
Population Hoechst High Intensity Objects (%) [5]: 0%
Population Membrane Permeable-Phenotype (%) [5]: 1.98% and 1.36%
Population Mitochondria Different-Phenotype (%) [5]: 7.43% and 5.43%
Population Mitotic Cells (%) [5]: 67.86% and 47.06%
Population Normal (%) [5]: 100%
Population Pyknosed Nuclei (%) [5]: 7.95% and 5.94%
Total Cell Count [5]: 352 and 286
Population Apoptotic (%) [6]: 14.55% and 28.57%
Population Fragmented Nuclei (%) [6]: 76.66% and 86.7%
Population Healthy Nuclei (%) [6]: 18.12% and 11%
Population Hoechst High Intensity Objects (%) [6]: 20.81% and 19.66%
Population Membrane Permeable-Phenotype (%) [6]: 13.61% and 14.18%
Population Mitochondria Different-Phenotype (%) [6]: 1.57% and 10.45%
Population Mitotic Cells (%) [6]: 85.45% and 71.43%
Population Normal (%) [6]: 79.19% and 80.34%
Population Pyknosed Nuclei (%) [6]: 5.22% and 2.3%
Population Tubulin-Different-Phenotype (%) [6]: 27.75% and 50.75%
Total Cell Count [6]: 1331 and 1516
